The list is not random: actives were taken first. Their share in the collection is about 2.8%.
E-selectin induc = E-selectin induction in HUVECs, primary screen, imaging, HUVEC, immunofluorescence imaging, single point. P16581. normalized: neutral wells 0, TNF-alpha wells 100. AID 686992, 2013. 0.37% of 260,000 active. activation, % at 7.58 µM;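 active = mean E-selectin-positive cell signal at least 10% of the positive control, reached in at least 60% of replicates, without over 20% cell loss; inconclusive = no rule given, readout overlaps actives, possibly toxicity-flagged; inactive = the rest, including those meeting only one limit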
Target sequence (P16581 whole entry, looked up): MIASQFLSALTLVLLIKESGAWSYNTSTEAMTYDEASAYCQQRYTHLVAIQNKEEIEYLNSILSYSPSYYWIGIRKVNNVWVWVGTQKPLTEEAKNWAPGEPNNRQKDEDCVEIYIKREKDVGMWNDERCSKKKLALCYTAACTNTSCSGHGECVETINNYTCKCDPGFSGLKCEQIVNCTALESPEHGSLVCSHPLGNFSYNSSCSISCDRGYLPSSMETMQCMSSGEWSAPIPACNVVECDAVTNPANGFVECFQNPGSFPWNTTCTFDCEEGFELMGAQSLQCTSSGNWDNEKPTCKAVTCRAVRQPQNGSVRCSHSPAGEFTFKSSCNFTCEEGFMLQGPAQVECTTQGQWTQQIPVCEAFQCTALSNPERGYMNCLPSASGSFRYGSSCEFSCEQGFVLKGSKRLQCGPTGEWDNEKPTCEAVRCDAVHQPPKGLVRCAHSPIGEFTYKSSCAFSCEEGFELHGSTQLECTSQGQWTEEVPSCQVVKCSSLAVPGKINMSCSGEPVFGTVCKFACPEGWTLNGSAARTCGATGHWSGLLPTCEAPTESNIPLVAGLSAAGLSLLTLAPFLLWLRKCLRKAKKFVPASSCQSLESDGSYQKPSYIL
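Read-out basis: % PE-positive cells; Test system: HUVEC primary endothelial cells; Technique: immunofluorescence imaging; Dosing: single-point compound dose.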
DENV2 CPE = inhibitors of DENV2 cytopathic effect, primary screen, cell-based, plate reader, single concentration | DENV2-infected cells, cytopathic effect rescue | CPE inhibition, % at 9.99 µM | 1.7% of 350,000 active | AID 651640, 2012; in the data active = CPE inhibition above about 20%, passing the limit was not always enough; inconclusive = no clear call, values can overlap the other calls; tested in BHK-21 cells;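 note: 0% = median of neutral control wells and 100% = median of positive control wells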
SIRT5 inh = SIRT5 desuccinylase inhibitors, primary screen, biochemical, fluorescence imaging, single point, set 5; NAD-dependent protein deacylase sirtuin-5, mitochondrial (Homo sapiens), Q9NXA8; Purified SirT5, succinyl-peptide AMC, trypsin-coupled fluorescence; inhibition, % at 15 µM; 1.1% of 330,000 active; AID 652115, 2013; in the data active = inhibition above about 15%; inconclusive = no clear call, values can overlap the other calls
An asterisk follows results filed as active.

Results for C[C@H]1CN([C@@H](C)CO)C(=O)c2cccc(NS(=O)(=O)c3cccs3)c2O[C@@H]1CN(C)Cc1ccc(C(=O)Nc2ccccc2N)cc1 ?
E-selectin induc: 392*; DENV2 CPE: -9; SIRT5 inh: 3

Results for Cc1ccc(N(CC(=O)NC(C)(C)C)C(=O)CNC(=O)c2cccs2)cc1 ?
DENV2 CPE: 0; SIRT5 inh: 6

How did Cc1nc(NC(=O)C2CC2)sc1C do in these assays?
DENV2 CPE: -8; SIRT5 inh: 22*

How did C[C@H](CO)N1C[C@H](C)[C@@H](CN(C)CC2CCCCC2)OCCCC[C@H](C)Oc2ccc(NC(=O)C3CCCCC3)cc2C1=O do in these assays?
E-selectin induc: 0; DENV2 CPE: -6; SIRT5 inh: -6

How did COC(=O)C1=C(C)N(Cc2ccccc2)C(=NCCN2CCOCC2)N[C@H]1CCc1ccccc1 do in these assays?
E-selectin induc: 0; DENV2 CPE: 44*

What do the screens show for `COc1ccc(NC(=O)N(C)C[C@H]2Oc3ccc(NC(=O)Nc4ccc(F)cc4)cc3C(=O)N([C@H](C)CO)C[C@H]2C)cc1`?
E-selectin induc: 0; DENV2 CPE: -12; SIRT5 inh: -2

How did COc1ccccc1S(=O)(=O)N1CCN(S(=O)(=O)c2ccccc2C#N)CC1 do in these assays?
DENV2 CPE: -1; SIRT5 inh: 91*

How did COCCN(C[C@H]1N[C@H](CO)[C@@H]1c1ccc(-c2ccc(F)cc2)cc1)C(C)=O do in these assays?
E-selectin induc: 0; DENV2 CPE: 35*; SIRT5 inh: 9

What do the screens show for `Cc1ccc(S(=O)(=O)Nc2cccc3c2O[C@H](CN(C)S(=O)(=O)c2cccs2)[C@H](C)CN([C@@H](C)CO)C3=O)cc1`?
E-selectin induc: 0; DENV2 CPE: -5; SIRT5 inh: 2

How did CCNC(=O)C[C@H]1C=C[C@@H](NC(=O)C2CCOCC2)[C@@H](CO)O1 do in these assays?
E-selectin induc: 0; DENV2 CPE: -5; SIRT5 inh: -4

How did O=C(Cc1ccccn1)NCC[C@@H]1CC[C@H](NC(=O)c2ccccc2F)[C@@H](CO)O1 do in these assays?
E-selectin induc: 0; DENV2 CPE: 2; SIRT5 inh: 3

Results for C[C@@H]1CN([C@@H](C)CO)C(=O)Cc2cc(NC(=O)C3CC3)ccc2O[C@H]1CN(C)C(=O)Nc1ccc2c(c1)OCO2 ?
E-selectin induc: 0; DENV2 CPE: 6; SIRT5 inh: 2

Results for Cc1cccc(Cn2c(N(C)Cc3ccccc3)nc3c2c(=O)[nH]c(=O)n3C)c1 ?
E-selectin induc: 0; DENV2 CPE: inconclusive; SIRT5 inh: -1

Results for C[C@@H]1CCCCO[C@H](CN(C)CC2CCCCC2)[C@H](C)CN([C@@H](C)CO)C(=O)c2cc(NC(=O)Cc3ccccc3)ccc2O1 ?
E-selectin induc: 3; DENV2 CPE: -3; SIRT5 inh: -5

Results for O=C(CN1C(=O)C2C3C=CC(C3)C2C1=O)Nc1ccc(F)cc1 (stereo not drawn) ?
DENV2 CPE: -2; SIRT5 inh: -5

How did Cc1ccc(C)c(NC(=S)N2CCC(C(=O)c3ccc(F)cc3)CC2)c1 do in these assays?
E-selectin induc: 0; DENV2 CPE: 21*

Results for C[C@@H]1CCCCO[C@H](CN(C)S(C)(=O)=O)[C@H](C)CN([C@@H](C)CO)C(=O)c2cc(NC(=O)CCC(F)(F)F)ccc2O1 ?
E-selectin induc: 0

Results for CO[C@H]1CN(C)C(=O)c2ccc(NS(C)(=O)=O)cc2OC[C@H](C)N(Cc2cncnc2)C[C@@H]1C ?
E-selectin induc: 0; DENV2 CPE: 3; SIRT5 inh: -2

Results for Cc1cc(C)c(C(=O)N(C)C2CCCN(Cc3ccccc3F)C2)o1 (stereo not drawn) ?
E-selectin induc: -1; DENV2 CPE: 37*; SIRT5 inh: 0

What do the screens show for `CCCC#Cc1ccc(CC[C@H]2O[C@H]3CC[C@@H](CO)O[C@H]3C[C@H]2NC(=O)c2cnccn2)cc1`?
DENV2 CPE: 5; SIRT5 inh: 1

Results for O=C(C[C@H]1CC[C@H]2[C@@H](COC[C@@H](O)CN2S(=O)(=O)c2ccc(Cl)cc2)O1)NCCN1CCCC1 ?
E-selectin induc: inconclusive; DENV2 CPE: -5; SIRT5 inh: 0

How did Cc1nnc(NC(=O)c2ccc(S(=O)(=O)N3CCOCC3)cc2)s1 do in these assays?
E-selectin induc: -1; DENV2 CPE: 1; SIRT5 inh: 2

What do the screens show for `CC(C)CCN1C(=O)c2cccc3c(N)ccc(c23)C1=O`?
E-selectin induc: 26*; DENV2 CPE: 5; SIRT5 inh: 2

What do the screens show for `N#Cc1ccc(-c2ccc([C@H]3[C@@H](CO)N4CCCCN(S(=O)(=O)c5ccccc5)C[C@@H]34)cc2)cc1`?
E-selectin induc: 1; DENV2 CPE: 46*; SIRT5 inh: 4

How did Cc1ccccc1OCCOC(=O)c1cc(S(=O)(=O)N2CCOCC2)ccc1C do in these assays?
DENV2 CPE: 72*; SIRT5 inh: -5

What do the screens show for `CO[C@H](CN(C)C(=O)Nc1ccc(C(F)(F)F)cc1)[C@H](C)CN(Cc1ccccc1Cl)[C@H](C)CO`?
E-selectin induc: 0; DENV2 CPE: -3; SIRT5 inh: 4

What do the screens show for `C[C@H](CO)N1C[C@H](C)[C@@H](CN(C)S(C)(=O)=O)Oc2ccc(NC(=O)Nc3cccc4ccccc34)cc2CC1=O`?
DENV2 CPE: 12; SIRT5 inh: 3

Results for COCCNC(=S)NCc1ccc2[nH]c3c(c2c1)CCCC3 ?
E-selectin induc: 0; DENV2 CPE: 33*; SIRT5 inh: -1

How did C[C@H]1CN([C@@H](C)CO)C(=O)Cc2cc(NS(=O)(=O)c3ccccc3)ccc2O[C@H]1CN(C)C(=O)Nc1ccc(F)cc1 do in these assays?
E-selectin induc: 0; DENV2 CPE: 5; SIRT5 inh: 1

Results for C[C@@H]1CCCCO[C@@H](CN(C)S(=O)(=O)c2ccc(F)cc2)[C@@H](C)CN([C@@H](C)CO)C(=O)c2cc(NC(=O)CCCN(C)C)ccc2O1 ?
E-selectin induc: 0; DENV2 CPE: -4; SIRT5 inh: -2

What do the screens show for `CCCNC(=O)Nc1ccc2c(c1)OC[C@H](C)N(C(=O)C1CC1)C[C@@H](C)[C@H](OC)CN(C)C2=O`?
E-selectin induc: 0; DENV2 CPE: -4; SIRT5 inh: -2

What do the screens show for `Cc1ccc(S(=O)(=O)N(C)C[C@H]2Oc3ccc(NC(=O)CCCCCC(=O)Nc4ccccc4N)cc3CC(=O)N([C@@H](C)CO)C[C@@H]2C)cc1`?
E-selectin induc: 0; DENV2 CPE: -4; SIRT5 inh: -3

Results for COCC(=O)Nc1ccc2c(c1)C(=O)N(C)C[C@H](OC)[C@H](C)CN(Cc1ccccn1)[C@@H](C)CO2 ?
E-selectin induc: 0; DENV2 CPE: 12; SIRT5 inh: -1

How did O=C(C[C@H]1CC[C@H]2[C@@H](COC[C@@H](O)CN2S(=O)(=O)c2cccc(Cl)c2)O1)N1CCCCC1 do in these assays?
E-selectin induc: 0; DENV2 CPE: 2; SIRT5 inh: 1

How did Oc1ccc(-c2nc3ccccc3s2)c(O)c1 do in these assays?
E-selectin induc: 3; DENV2 CPE: 3; SIRT5 inh: -14

Results for CO[C@@H]1CN(C)C(=O)c2ccc(NC(=O)CC(F)(F)F)cc2OC[C@@H](C)N(S(=O)(=O)c2cn(C)cn2)C[C@@H]1C ?
E-selectin induc: 0; DENV2 CPE: 5; SIRT5 inh: -1
